In ChEMBL document CHEMBL4715843, “NO-releasing STAT3 inhibitors suppress BRAF-mutant melanoma growth” (Eur J Med Chem, 2020):
Calls of active or inactive are those of the source. The calls are words filed in the database; no cut-off is given here.

Assays:
[1] = tested on: IGROV-1; assay: Anticancer activity against human IGROV-1 cells assessed as cell growth inhibition at 10 uM measured after 48 hrs by SRB assay relative to control; type: functional; details: read-out: GI
Outline: (§1)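 NCI 60-cell-line screen. Cells in RPMI with 5% FBS were plated at 5,000–40,000 cells/well by doubling time and preincubated 24 h at 37 °C. Compound was added at a single 10 µM for 48 h, then cells were fixed with cold TCA (10% final) and stained with 0.4% SRB. Absorbance at 515 nm gave percent growth versus untreated control and time-zero cells.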

[2] = tested on: A-375; assay: Up regulation of p27kip1 expression in human A-375 cells measured after 24 hrs by Western blot analysis; type: functional, cell-based; details: dose 5-50 µM
Outline: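 A375 cells treated overnight (same as cell-cycle treatment, 24 h) with different doses, then lysed and immunoblotted for p27kip1, PAX3 and Cyclin D1.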

[3] = tested on: A-375; assay: Cytotoxicity against human A-375 cells assessed as inhibition of cell proliferation measured after 48 hrs by MTS assay; type: functional, cell-based; details: A-375, 48 h
Outline: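 Cells were exposed to a dose range of inhibitor for 48 h, and viability was read by MTS assay in triplicate. GI50 was taken as the concentration giving 50% growth inhibition, averaged from three independent experiments. A375 was cultured in RPMI-1640 with Glutamax. A549 and NCI-H157 were kept in RPMI-1640, and MIA PaCa-2 and U87-MG in DMEM.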

[4] = molecular target: T1, Signal transducer and activator of transcription 3 (Homo sapiens, UniProt P40763); assay: Inhibition of STAT3 phosphorylation at Y705 residue in human SB-590885-resistant 451Lu cells measured after 12 hrs by Western blot analysis; details: dose 10-25 µM
T1 sequence (P40763 whole entry): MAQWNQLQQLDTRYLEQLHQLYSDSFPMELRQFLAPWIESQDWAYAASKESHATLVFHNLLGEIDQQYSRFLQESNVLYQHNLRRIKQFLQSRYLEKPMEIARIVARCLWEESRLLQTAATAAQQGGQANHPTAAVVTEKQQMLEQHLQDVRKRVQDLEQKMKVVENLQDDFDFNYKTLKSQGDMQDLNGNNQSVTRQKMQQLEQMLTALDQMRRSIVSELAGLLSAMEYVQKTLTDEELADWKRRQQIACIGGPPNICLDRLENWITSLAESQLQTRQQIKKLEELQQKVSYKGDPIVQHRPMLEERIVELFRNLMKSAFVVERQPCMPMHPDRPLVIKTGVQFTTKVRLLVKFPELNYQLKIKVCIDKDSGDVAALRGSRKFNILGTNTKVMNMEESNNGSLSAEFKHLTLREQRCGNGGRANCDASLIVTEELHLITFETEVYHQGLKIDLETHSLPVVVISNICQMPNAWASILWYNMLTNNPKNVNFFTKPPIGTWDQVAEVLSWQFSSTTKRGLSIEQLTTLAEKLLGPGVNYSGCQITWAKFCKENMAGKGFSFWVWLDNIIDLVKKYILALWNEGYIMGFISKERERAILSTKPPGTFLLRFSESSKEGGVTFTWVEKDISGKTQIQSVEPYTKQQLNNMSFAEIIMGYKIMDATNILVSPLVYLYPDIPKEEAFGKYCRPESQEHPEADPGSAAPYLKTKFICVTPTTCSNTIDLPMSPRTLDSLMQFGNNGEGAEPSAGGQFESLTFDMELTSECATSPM
Outline: (§2)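 451 Lu and MEL 1617 pairs, sensitive and resistant; resistant lines maintained in RPMI with 1 µM PLX4720. Treated with 10 and 25 µM for 12 h versus DMSO. Lysates (60 µg protein, 10% SDS-PAGE) immunoblotted for Ser727- and Tyr705-phospho-STAT3, total STAT3, total PAX3, with actin.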

[5] = tested on: MCF-10A; assay: Cytotoxicity against human MCF-10A cells assessed as inhibition of cell proliferation by MTS assay; type: cell-based; details: Homo sapiens, MCF-10A; read-out: IC50
[6] = tested on: A-375; assay: Cell cycle arrest in human A-375 cells assessed as increase in accumulation at G1-phase measured after 24 hrs by […]; type: functional, cell-based; details: dose 10-25 µM
[7] = tested on: A-375; assay: Inhibition of colony formation in human A-375 cells measured over 10 days by crystal violet staining based assay; type: functional, cell-based; details: dose 0.1-10 µM, time 10.0 day
Outline: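 A375 cells seeded at 2500/well in RPMI with 5% FBS, settled overnight, then given a dose series and grown 14 days (10 days in the results text). Fixed in 4% paraformaldehyde for 15 min, stained with 0.2% crystal violet in 20% methanol for 10 min, washed and imaged. Experiment run twice.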

[8] = molecular target: T1, Signal transducer and activator of transcription 3; assay: Inhibition of IRDY 700 oligonucleotide binding to STAT3 in human A-375 cell nuclear extract measured after overnight incubation by electrophoretic mobility shift assay; details: dose 10-25 µM
Outline: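 A375 cells were treated overnight with inhibitor doses or DMSO in full RPMI. Nuclear extracts were prepared by low-salt lysis followed by high-salt extraction, with protease and phosphatase inhibitors. EMSA used 5 µg extract per reaction with IRDye 700 STAT3 consensus oligo; competitor and mutant oligos served as controls, and a STAT3-immunoprecipitated extract was included.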

[9] = molecular target: Mitogen-activated protein kinase; ERK1/ERK2 (Homo sapiens) (UniProt P27361+P28482); assay: Inhibition of ERK1/2 phosphorylation in human A-375 cells at 5 to 50 uM after 12 hrs by Western blotting analysis; type: cell-based; details: dose 5-50 µM
Chain of Mitogen-activated protein kinase; ERK1/ERK2 (Homo sapiens) (P27361 whole entry, looked up): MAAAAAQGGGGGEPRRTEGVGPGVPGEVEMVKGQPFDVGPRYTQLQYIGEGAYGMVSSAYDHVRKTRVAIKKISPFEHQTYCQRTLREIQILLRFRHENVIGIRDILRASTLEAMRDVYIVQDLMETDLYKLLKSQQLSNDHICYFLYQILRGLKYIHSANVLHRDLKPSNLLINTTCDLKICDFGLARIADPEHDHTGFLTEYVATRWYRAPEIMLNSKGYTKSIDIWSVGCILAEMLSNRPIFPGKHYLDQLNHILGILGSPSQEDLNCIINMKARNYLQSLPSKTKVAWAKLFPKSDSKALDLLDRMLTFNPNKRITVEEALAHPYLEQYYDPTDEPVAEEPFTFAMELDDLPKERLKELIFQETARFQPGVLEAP
Chain of Mitogen-activated protein kinase; ERK1/ERK2 (Homo sapiens) (P28482 whole entry, looked up): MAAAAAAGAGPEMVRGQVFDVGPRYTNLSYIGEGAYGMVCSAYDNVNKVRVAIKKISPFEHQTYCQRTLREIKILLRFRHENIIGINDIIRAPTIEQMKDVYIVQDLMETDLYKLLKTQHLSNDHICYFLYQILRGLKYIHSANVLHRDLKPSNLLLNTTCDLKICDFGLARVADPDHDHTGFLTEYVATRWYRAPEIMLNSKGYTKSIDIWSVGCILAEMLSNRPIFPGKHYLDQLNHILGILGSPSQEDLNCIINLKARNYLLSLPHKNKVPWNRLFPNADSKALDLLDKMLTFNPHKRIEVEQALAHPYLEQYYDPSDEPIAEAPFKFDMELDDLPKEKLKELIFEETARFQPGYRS

[10] = molecular target: T1, Signal transducer and activator of transcription 3; assay: Inhibition of STAT3 phosphorylation at S727 residue in human SB-590885-sensitive 451Lu cells measured after 12 hrs by Western blot analysis; details: dose 10-25 µM; outline: as §2
[11] = tested on: A-375; assay: Cell cycle arrest in human A-375 cells assessed as accumulation at G1-phase at 25 uM measured after 24 hrs by […] (reference value: 55.5 to 56.2%); type: functional
[12] = molecular target: T1, Signal transducer and activator of transcription 3; assay: Inhibition of STAT3 in human SB-590885-resistant MEL1617 cells assessed as reduction in STAT3 transcriptional activity measured after 12 hrs by Dual-luciferase reporter gene assay; type: cell-based
Outline: (§3)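 Cells co-transfected with inducible STAT3-responsive firefly luciferase and constitutive Renilla luciferase constructs (40:1) using Lipofectamine 3000. After 48 h, dose series in DMSO vehicle applied for 12 h, followed by dual-luciferase readout. Firefly signal normalized to Renilla and compared with untreated cells. Run in triplicate; IC50 taken from dose–response curves.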

[13] = molecular target: T1, Signal transducer and activator of transcription 3; assay: Inhibition of STAT3 in human SB-590885-resistant MEL1617 cells assessed as reduction in PAX3 expression at 10 to 25 uM measured after 12 hrs by Western blot analysis; type: cell-based; details: dose 10-25 µM; outline: as §2
[14] = tested on: A-375; assay: Cell cycle arrest in human A-375 cells assessed as accumulation at G2-phase at 25 uM measured after 24 hrs by […] (reference value: 9.14 to 10.5%); type: functional
[15] = molecular target: Signal transducer and activator of transcription 1-alpha/beta (Homo sapiens) (UniProt P42224); assay: Inhibition of STAT1 phosphorylation at Y701 residues in human A-375 cells at 50 uM after 20 hrs by Western blotting analysis; type: cell-based
Chain of Signal transducer and activator of transcription 1-alpha/beta (Homo sapiens) (P42224 whole entry): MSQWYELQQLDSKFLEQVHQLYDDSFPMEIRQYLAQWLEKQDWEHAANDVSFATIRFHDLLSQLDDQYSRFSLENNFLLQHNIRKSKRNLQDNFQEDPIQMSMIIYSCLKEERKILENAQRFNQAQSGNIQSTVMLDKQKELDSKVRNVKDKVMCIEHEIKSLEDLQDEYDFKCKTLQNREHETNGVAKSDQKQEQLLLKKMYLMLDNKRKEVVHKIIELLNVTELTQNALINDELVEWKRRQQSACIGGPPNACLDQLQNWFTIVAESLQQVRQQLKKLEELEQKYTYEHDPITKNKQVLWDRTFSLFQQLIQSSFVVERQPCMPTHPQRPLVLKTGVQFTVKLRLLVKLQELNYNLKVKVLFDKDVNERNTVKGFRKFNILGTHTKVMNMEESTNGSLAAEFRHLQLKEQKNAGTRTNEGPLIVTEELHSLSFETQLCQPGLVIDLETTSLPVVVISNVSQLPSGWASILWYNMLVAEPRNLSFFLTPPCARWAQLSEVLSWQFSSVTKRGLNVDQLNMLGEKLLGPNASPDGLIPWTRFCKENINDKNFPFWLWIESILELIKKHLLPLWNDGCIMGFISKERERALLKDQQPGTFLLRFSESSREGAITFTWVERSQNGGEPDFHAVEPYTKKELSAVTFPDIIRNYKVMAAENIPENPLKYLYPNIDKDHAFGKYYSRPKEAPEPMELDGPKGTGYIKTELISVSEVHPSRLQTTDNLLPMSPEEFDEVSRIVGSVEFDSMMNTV
Outline: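 A375 cells exposed to a dose range of inhibitor for 20 h (overnight), up to 50 µM; lysates immunoblotted for phospho-STAT1 Y701, phospho-STAT5 Y694 and phospho-STAT6 Y641, with actin and/or vinculin as loading controls.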

[16] = molecular target: T1, Signal transducer and activator of transcription 3; assay: Inhibition of STAT3 phosphorylation at S727 residue in human SB-590885-resistant 451Lu cells measured after 12 hrs by Western blot analysis; details: dose 10-25 µM; outline: as §2
[17] = molecular target: T1, Signal transducer and activator of transcription 3; assay: Inhibition of STAT3 in human SB-590885-resistant 451Lu cells assessed as reduction in PAX3 expression measured after 12 hrs by Western blot analysis; details: dose 10-25 µM; outline: as §2
[18] = molecular target: T1, Signal transducer and activator of transcription 3; assay: Inhibition of STAT3 in human SB-590885-sensitive 451Lu cells assessed as reduction in PAX3 expression measured after 12 hrs by Western blot analysis; details: dose 10-25 µM; outline: as §2
[19] = molecular target: T1, Signal transducer and activator of transcription 3; assay: Inhibition of STAT3 phosphorylation at S727 residue in human SB-590885-resistant MEL1617 cells at 10 to 25 uM measured after 12 hrs by Western blot analysis; type: cell-based; details: dose 10-25 µM; outline: as §2
[20] = tested on: LOX IMVI; assay: Anticancer activity against human LOX IMVI cells assessed as cell growth inhibition at 10 uM measured after 48 hrs by SRB assay relative to control; type: functional; details: read-out: GI; outline: as §1
[21] = molecular target: T1, Signal transducer and activator of transcription 3; assay: Inhibition of STAT3 phosphorylation at Y705 residue in human SB-590885-sensitive MEL1617 cells at 10 to 25 uM measured after 12 hrs by Western blot analysis; type: cell-based; details: dose 10-25 µM; outline: as §2
[22] = tested on: A-375; assay: Cell cycle arrest in human A-375 cells assessed as accumulation at G1-phase at 10 uM measured after 24 hrs by […] (reference value: 55.5 to 56.2%); type: functional
[23] = molecular target: T1, Signal transducer and activator of transcription 3; assay: Inhibition of STAT3 in human SB-590885-sensitive MEL1617 cells assessed as reduction in STAT3 transcriptional activity measured after 12 hrs by Dual-luciferase reporter gene assay; type: cell-based; outline: as §3
[24] = molecular target: T1, Signal transducer and activator of transcription 3; assay: Inhibition of STAT3 in human SB-590885-resistant 451Lu cells assessed as reduction in STAT3 transcriptional activity measured after 12 hrs by Dual-luciferase reporter gene assay; outline: as §3

Structure (SMILES)	inhibition of growth at 10 µM [1] [%]	Activity [2]	IC50 [3] [µM]	inhibition [4]	IC50 [5] [µM]	Activity [6]	inhibition [7]	inhibition [8]	inhibition [9]	inhibition [10]	Activity [11] [%]	IC50 [12] [µM]	inhibition [13]	Activity [14] [%]	inhibition [15]	inhibition [16]	inhibition [17]	inhibition [18]	inhibition [19]	inhibition of growth at 10 µM [20] [%]	further results
C=CCn1c(SCC(=O)Nc2ccc(/C(C)=N\O)cc2)nnc1-c1cc(-c2ccc(Cl)cc2)nc2ccccc12	100	Dose-dependent effect	1.9	Dose-dependent effect	92.9	Dose-dependent effect	Dose-dependent effect	Dose-dependent effect	inactive	Dose-dependent effect	61.1	15.6	Active	15.7	inactive	Dose-dependent effect	Dose-dependent effect	Dose-dependent effect	Active	100	inhibition [21]: Active; Activity [22]: 56.7%; IC50 [23]: 21.4 µM; IC50 [24]: 17 µM
C=CCn1c(SCC(=O)Nc2ccc(/C(C)=N\O)cc2)nnc1-c1cc(-c2ccccc2)nc2ccccc12	76	Dose-dependent effect	7.7	Dose-dependent effect	100	Dose-dependent effect	Dose-dependent effect	Dose-dependent effect	inactive	Dose-dependent effect	75.4	9.9	Active	11.2	inactive	Dose-dependent effect	Dose-dependent effect	Dose-dependent effect	Active	76	inhibition [21]: Active; Activity [22]: 63%; IC50 [23]: 10.3 µM; IC50 [24]: 4.7 µM
